ChEMBL document CHEMBL4400581, “First Example of Catalytic Synthesis of Difurazanohexahydrohexaazapyrenes and in Vitro Study of Their Antitumor Activity” (2019)

How the values were obtained:
[1] = tested on: Jurkat; experiment: Cytotoxicity against human Jurkat cells by MTT assay; assay type: functional
Procedure, shortened: (§1)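 Cytotoxicity was measured by MTT assay across a range of concentrations in human tumour lines, with etoposide as the reference drug. Results are expressed as CC50.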

[2] = tested on: K562; experiment: Cytotoxicity against human K562 cells by MTT assay; assay type: functional; procedure, shortened: as §1
[3] = tested on: U-937; experiment: Cytotoxicity against human U937 cells by MTT assay; assay type: functional; procedure, shortened: as §1
[4] = tested on: HeLa; experiment: Cytotoxicity against human HeLa cells by MTT assay; assay type: functional; procedure, shortened: as §1
[5] = tested on: U-937; experiment: Induction of apoptosis in human U937 cells assessed as live cells at 0.2 uM measured after 24 hrs by Annexin alexa fluor 488/7AAD staining based flow cytometry (reference value: 98.31%); assay type: functional
[6] = tested on: U-937; experiment: Induction of apoptosis in human U937 cells assessed as early apoptotic cells at 0.2 uM measured after 24 hrs by Annexin alexa fluor 488/7AAD staining based flow cytometry (reference value: 1.45%); assay type: functional
[7] = tested on: U-937; experiment: Induction of apoptosis in human U937 cells assessed as late apoptotic cells at 0.2 uM measured after 24 hrs by Annexin alexa fluor 488/7AAD staining based flow cytometry (reference value: 0.05%); assay type: functional
[8] = tested on: U-937; experiment: Induction of apoptosis in human U937 cells assessed as necrotic cells at 0.2 uM measured after 24 hrs by Annexin alexa fluor 488/7AAD staining based flow cytometry (reference value: 0.19%); assay type: functional
[9] = tested on: U-937; experiment: Induction of apoptosis in human U937 cells assessed as live cells at 0.1 uM measured after 24 hrs by Annexin alexa fluor 488/7AAD staining based flow cytometry (reference value: 98.31%); assay type: functional
[10] = tested on: U-937; experiment: Induction of apoptosis in human U937 cells assessed as early apoptotic cells at 0.1 uM measured after 24 hrs by Annexin alexa fluor 488/7AAD staining based flow cytometry (reference value: 1.45%); assay type: functional
[11] = tested on: U-937; experiment: Induction of apoptosis in human U937 cells assessed as late apoptotic cells at 0.1 uM measured after 24 hrs by Annexin alexa fluor 488/7AAD staining based flow cytometry (reference value: 0.05%); assay type: functional
[12] = tested on: U-937; experiment: Induction of apoptosis in human U937 cells assessed as necrotic cells at 0.1 uM measured after 24 hrs by Annexin alexa fluor 488/7AAD staining based flow cytometry (reference value: 0.19%); assay type: functional
[13] = tested on: U-937; experiment: Induction of apoptosis in human U937 cells assessed as live cells at 0.05 uM measured after 24 hrs by Annexin alexa fluor 488/7AAD staining based flow cytometry (reference value: 98.31%); assay type: functional
[14] = tested on: U-937; experiment: Induction of apoptosis in human U937 cells assessed as early apoptotic cells at 0.05 uM measured after 24 hrs by Annexin alexa fluor 488/7AAD staining based flow cytometry (reference value: 1.45%); assay type: functional
[15] = tested on: U-937; experiment: Induction of apoptosis in human U937 cells assessed as late apoptotic cells at 0.05 uM measured after 24 hrs by Annexin alexa fluor 488/7AAD staining based flow cytometry (reference value: 0.05%); assay type: functional
[16] = tested on: U-937; experiment: Induction of apoptosis in human U937 cells assessed as necrotic cells at 0.05 uM measured after 24 hrs by Annexin alexa fluor 488/7AAD staining based flow cytometry (reference value: 0.19%); assay type: functional
[17] = tested on: U-937; experiment: Induction of apoptosis in human U937 cells assessed as live cells at 0.025 uM measured after 24 hrs by Annexin alexa fluor 488/7AAD staining based flow cytometry (reference value: 98.31%); assay type: functional
[18] = tested on: U-937; experiment: Induction of apoptosis in human U937 cells assessed as early apoptotic cells at 0.025 uM measured after 24 hrs by Annexin alexa fluor 488/7AAD staining based flow cytometry (reference value: 1.45%); assay type: functional
[19] = tested on: U-937; experiment: Induction of apoptosis in human U937 cells assessed as late apoptotic cells at 0.025 uM measured after 24 hrs by Annexin alexa fluor 488/7AAD staining based flow cytometry (reference value: 0.05%); assay type: functional
[20] = tested on: U-937; experiment: Induction of apoptosis in human U937 cells assessed as necrotic cells at 0.025 uM measured after 24 hrs by Annexin alexa fluor 488/7AAD staining based flow cytometry (reference value: 0.19%); assay type: functional
[21] = tested on: U-937; experiment: Induction of apoptosis in human U937 cells measured after 24 hrs by Annexin alexa fluor 488/7AAD staining based flow cytometry; assay type: functional, cell-based
Procedure, shortened: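 Treated U937 cells were stained with annexin V Alexa Fluor 488 and 7AAD. Fluorescence intensity was read by flow cytometry, with etoposide run as the reference drug.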

[22] = tested on: U-937; experiment: Cell cycle arrest in human U937 cells assessed as accumulation at G1 phase at 0.2 uM measured after 24 hrs by propidium iodide staining based assay (reference value: 41.98%); assay type: functional
Procedure, shortened: (§2)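 U937 cells were exposed to the test agent at 0.2, 0.1, 0.05 or 0.025 μM for 24 h alongside an untreated control. DNA content was measured by propidium iodide staining and flow cytometry, giving the G0/G1, S and G2+M fractions and the hypodiploid pre-G0 (sub-G1) population. Values are means ± SD of three independent experiments, compared with control (p < 0.05, p < 0.01).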

[23] = tested on: U-937; experiment: Cell cycle arrest in human U937 cells assessed as accumulation at S phase at 0.2 uM measured after 24 hrs by propidium iodide staining based assay (reference value: 45.88%); assay type: functional; procedure, shortened: as §2
[24] = tested on: U-937; experiment: Cell cycle arrest in human U937 cells assessed as accumulation at G2 phase at 0.2 uM measured after 24 hrs by propidium iodide staining based assay (reference value: 10.7%); assay type: functional; procedure, shortened: as §2
[25] = tested on: U-937; experiment: Cell cycle arrest in human U937 cells assessed as accumulation at G2/G1 phase at 0.2 uM measured after 24 hrs by propidium iodide staining based assay (reference value: 1.98%); assay type: functional
[26] = tested on: U-937; experiment: Cell cycle arrest in human U937 cells assessed as accumulation at sub-G1 phase at 0.2 uM measured after 24 hrs by propidium iodide staining based assay (reference value: 0.01%); assay type: functional; procedure, shortened: as §2
[27] = tested on: U-937; experiment: Cell cycle arrest in human U937 cells assessed as accumulation at super-G2 phase at 0.2 uM measured after 24 hrs by propidium iodide staining based assay (reference value: 0.45%); assay type: functional
[28] = tested on: U-937; experiment: Cell cycle arrest in human U937 cells assessed as accumulation at G1 phase at 0.1 uM measured after 24 hrs by propidium iodide staining based assay (reference value: 41.98%); assay type: functional; procedure, shortened: as §2
[29] = tested on: U-937; experiment: Cell cycle arrest in human U937 cells assessed as accumulation at S phase at 0.1 uM measured after 24 hrs by propidium iodide staining based assay (reference value: 45.88%); assay type: functional; procedure, shortened: as §2
[30] = tested on: U-937; experiment: Cell cycle arrest in human U937 cells assessed as accumulation at G2 phase at 0.1 uM measured after 24 hrs by propidium iodide staining based assay (reference value: 10.7%); assay type: functional; procedure, shortened: as §2
[31] = tested on: U-937; experiment: Cell cycle arrest in human U937 cells assessed as accumulation at G2/G1 phase at 0.1 uM measured after 24 hrs by propidium iodide staining based assay (reference value: 1.98%); assay type: functional
[32] = tested on: U-937; experiment: Cell cycle arrest in human U937 cells assessed as accumulation at sub-G1 phase at 0.1 uM measured after 24 hrs by propidium iodide staining based assay (reference value: 0.01%); assay type: functional; procedure, shortened: as §2
[33] = tested on: U-937; experiment: Cell cycle arrest in human U937 cells assessed as accumulation at super-G2 phase at 0.1 uM measured after 24 hrs by propidium iodide staining based assay (reference value: 0.45%); assay type: functional
[34] = tested on: U-937; experiment: Cell cycle arrest in human U937 cells assessed as accumulation at G1 phase at 0.05 uM measured after 24 hrs by propidium iodide staining based assay (reference value: 41.98%); assay type: functional; procedure, shortened: as §2
[35] = tested on: U-937; experiment: Cell cycle arrest in human U937 cells assessed as accumulation at S phase at 0.05 uM measured after 24 hrs by propidium iodide staining based assay (reference value: 45.88%); assay type: functional; procedure, shortened: as §2
[36] = tested on: U-937; experiment: Cell cycle arrest in human U937 cells assessed as accumulation at G2 phase at 0.05 uM measured after 24 hrs by propidium iodide staining based assay (reference value: 10.7%); assay type: functional; procedure, shortened: as §2
[37] = tested on: U-937; experiment: Cell cycle arrest in human U937 cells assessed as accumulation at G2/G1 phase at 0.05 uM measured after 24 hrs by propidium iodide staining based assay (reference value: 1.98%); assay type: functional
[38] = tested on: U-937; experiment: Cell cycle arrest in human U937 cells assessed as accumulation at sub-G1 phase at 0.05 uM measured after 24 hrs by propidium iodide staining based assay (reference value: 0.01%); assay type: functional; procedure, shortened: as §2
[39] = tested on: U-937; experiment: Cell cycle arrest in human U937 cells assessed as accumulation at super-G2 phase at 0.05 uM measured after 24 hrs by propidium iodide staining based assay (reference value: 0.45%); assay type: functional
[40] = tested on: U-937; experiment: Cell cycle arrest in human U937 cells assessed as accumulation at G1 phase at 0.025 uM measured after 24 hrs by propidium iodide staining based assay (reference value: 41.98%); assay type: functional; procedure, shortened: as §2
[41] = tested on: U-937; experiment: Cell cycle arrest in human U937 cells assessed as accumulation at S phase at 0.025 uM measured after 24 hrs by propidium iodide staining based assay (reference value: 45.88%); assay type: functional; procedure, shortened: as §2
[42] = tested on: U-937; experiment: Cell cycle arrest in human U937 cells assessed as accumulation at G2 phase at 0.025 uM measured after 24 hrs by propidium iodide staining based assay (reference value: 10.7%); assay type: functional; procedure, shortened: as §2
[43] = tested on: U-937; experiment: Cell cycle arrest in human U937 cells assessed as accumulation at G2/G1 phase at 0.025 uM measured after 24 hrs by propidium iodide staining based assay (reference value: 1.98%); assay type: functional
[44] = tested on: U-937; experiment: Cell cycle arrest in human U937 cells assessed as accumulation at sub-G1 phase at 0.025 uM measured after 24 hrs by propidium iodide staining based assay (reference value: 0.01%); assay type: functional; procedure, shortened: as §2
[45] = tested on: U-937; experiment: Cell cycle arrest in human U937 cells assessed as accumulation at super-G2 phase at 0.025 uM measured after 24 hrs by propidium iodide staining based assay (reference value: 0.45%); assay type: functional

C1CCC(N2CN3c4nonc4N4CN(C5CCCCC5)CN5c6nonc6N(C2)C3C45)CC1 (stereo not given)
Activity [1]: Dose-dependent effect | CC50 [1]: 530 nM | Activity [2]: Dose-dependent effect | CC50 [2]: 590 nM | Activity [3]: Dose-dependent effect | CC50 [3]: 540 nM | Activity [4]: Dose-dependent effect | CC50 [4]: 1040 nM

C1CC2CC1CC2N1CN2c3nonc3N3CN(C4CC5CCC4C5)CN4c5nonc5N(C1)C2C34 (stereo not given)
Activity [1]: Dose-dependent effect | CC50 [1]: 160 nM | Activity [2]: Dose-dependent effect | CC50 [2]: 210 nM | Activity [3]: Dose-dependent effect | CC50 [3]: 110 nM | Activity [4]: Dose-dependent effect | CC50 [4]: 320 nM | Activity [5]: 23.18% | Activity [6]: 19.35% | Activity [7]: 53.07% | Activity [8]: 4.4% | Activity [9]: 42.25% | Activity [10]: 15.52% | Activity [11]: 40.93% | Activity [12]: 1.31% | Activity [13]: 60.65% | Activity [14]: 10.94% | Activity [15]: 27.01% | Activity [16]: 1.4% | Activity [17]: 71.74% | Activity [18]: 10.44% | Activity [19]: 16.54% | Activity [20]: 1.28% | Activity [21]: Dose-dependent effect | Activity [22]: 17.74% | Activity [23]: 38.89% | Activity [24]: 3.12% | Activity [25]: 1.91% | Activity [26]: 20.66% | Activity [27]: 1.38% | Activity [28]: 34.01% | Activity [29]: 32.87% | Activity [30]: 2.83% | Activity [31]: 1.98% | Activity [32]: 16.73% | Activity [33]: 0.94% | Activity [34]: 30.09% | Activity [35]: 41.7% | Activity [36]: 3.29% | Activity [37]: 1.93% | Activity [38]: 11.01% | Activity [39]: 2.07% | Activity [40]: 35.15% | Activity [41]: 48.65% | Activity [42]: 4.11% | Activity [43]: 1.98% | Activity [44]: 6.37% | Activity [45]: 2.28%

C1CCC(N2CN3c4nonc4N4CN(C5CCCC5)CN5c6nonc6N(C2)C3C45)C1 (stereo not given)
Activity [1]: Dose-dependent effect | CC50 [1]: 510 nM | Activity [2]: Dose-dependent effect | CC50 [2]: 640 nM | Activity [3]: Dose-dependent effect | CC50 [3]: 570 nM | Activity [4]: Dose-dependent effect | CC50 [4]: 980 nM
